What was measured:
Male Sprague‐Dawley rats = test: In vivo myocardial infarction rodent model; set-up: species or system rat
[1] = system: primary neonatal cardiomyocytes (PNCMs); test: Live cell imaging of mitochondrial membrane potential under normoxia; format: cell-based, rat
In short: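 Neonatal rat cardiomyocytes (pups 1–3 days old) were plated on glass coverslips at 150 000 cells per dish. Cells were loaded with TMRE 150 nmol/L for 30 min at 37°C, then washed. Imaging was single-cell in a chamber at 37°C, 5% pco₂ and 21% po₂. Inhibitor (1 μmol/L) was added 10 min before the TRPV1 agonist (1 μmol/L). Images were taken every 5 min over 30 min and normalized to baseline (=1). n=3 biological replicates.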

humans = conditions: TRPV1 antagonist; cited from earlier work
isolated rat hearts = test: Isolated heart model of ischemia–reperfusion injury; conditions: capsaicin 0.1 μmol/L, unpaced hearts, vs vehicle DMSO; n=4

**Q.** Which “Effect on heart rate change afforded by capsaicin” value (Male Sprague‐Dawley rats; CPZ 3 mg/kg or CsA 2.5 mg/kg before capsaicin 0.3 mg/kg) does the source give for `Oc1cc2c(cc1O)CN(C(=S)NCCc1ccc(Cl)cc1)CCC2` [CPZ, capsazepine] here?
**A.** Its value is “reduced the change in heart rate”.

**Q.** And the “Effect on capsaicin-induced change in mitochondrial membrane potential (TMRE)” value ([1]; CPZ 1 μmol/L or CsA 1 μmol/L 10 minutes prior to CAP 1 μmol/L, n=3)?
**A.** Its value is “blocked”.

**Q.** Which “Body temperature effect in humans” value (humans) does the source give for `CC(=O)Nc1nc2c(Oc3cc(-c4ccc(C(F)(F)F)cc4)ncn3)cccc2s1` [AMG517] here?
**A.** Its value is “caused sudden hyperthermia in humans that persisted for days”.

**Q.** Which “Heart rate during first 15 minutes of infusion” value (isolated rat hearts) does the source give for `COc1cc(CNC(=O)CCCC/C=C/C(C)C)ccc1O` [CAP, capsaicin] here?
**A.** Its value is “increased heart rate during the first 15 minutes of infusion”.

**Q.** What about the “Change in heart rate after CAP administration” value (Male Sprague‐Dawley rats; CAP 0.1-3.0 mg/kg iv, n=6 per group) of the same molecule?
**A.** Its value is “increased heart rate when given intravenously”.

**Q.** What about the “infarct size reduction compared with control” value (Male Sprague‐Dawley rats; given 5 minutes before reperfusion (CAP 0.3, CsA 2.5, V1‐cal 1 mg/kg iv)) of the same molecule?
**A.** Its value is 27%.

**Q.** And the “Mitochondrial membrane potential (TMRE fluorescence)” value ([1]; capsaicin 0.1–10 μmol/L, 30 min, normoxia, 3 biological replicates)?
**A.** Its value is “decreased mitochondrial membrane potential”.
